Measurements collected from several papers.

`COc1ccnc(C(=O)N[C@H]2COC(=O)[C@H](Cc3ccccc3)[C@@H](OC(=O)C(C)C)[C@H](C)OC2=O)c1OCOC(=O)C(C)C` gave an LD50 of > 2000 mg/kg (rat; oral).
`NC(=O)[C@@H]1CC(F)(F)CN1C(=O)c1ccc(N2CC(F)(F)C2)c(OCC2CC2)n1` gave a hepatocyte CLint of 14 µL/min/10⁶ cells (metabolic stability; human, hepatocytes).
With `Cc1cc(C)nc(Nc2ncc(C(=O)NCCc3c(C)[nH]c4ccccc34)cn2)c1` the microsomal CLint was 185 µL/min/mg (metabolic stability; rat, liver microsomes; 1 µM).
With `Cc1c(C(=O)Nc2ccc(OC(F)(F)F)cc2)nc(-c2ccc(Cl)cc2Cl)n1-c1ccc(OS(=O)(=O)CCC(F)(F)F)cc1` the logD was > 4 (shake flask; aqueous buffer; pH 7.4).
With `NCCCNCCCCNCCCNc1cc2nc(-c3ccccc3Cl)[nH]c(=O)c2cc1F` the LD50 was > 1000 mg/kg (male Sprague-Dawley rat; oral).
With `N=c1c2c(-c3ccccc3)c(-c3ccccc3)n(Cc3ccccc3)c2ncn1[C@H]1CC[C@H](O)CC1` the scaled CLint was 19 mL/min/kg (metabolic stability; Sprague-Dawley rat, hepatocytes; 1 µM).
The hepatocyte CLint of `C[C@H]1COCCN1c1nc(NCc2cccnc2C(F)(F)F)c2cccnc2n1` is reported as 5 µL/min/10⁶ cells (metabolic stability; rat, hepatocytes).
`C=CCNc1c(O)cc2c(O)c1C[C@@H](C)C[C@H](OC)[C@H](O)[C@@H](C)/C=C(\C)[C@H](OC(N)=O)[C@@H](OC)/C=C\C=C(/C)C(=O)N2` gave a clearance of 1630 mL/min (human, plasma; intravenous, 400 mg/m², patients, infusion).
`Nc1nc2[nH]cc(CCc3ccc(C(=O)N[C@@H](CCC(=O)O)C(=O)O)cc3)c2c(=O)[nH]1` gave a clearance of 81.7 mL/min (human, plasma; intravenous, 500 mg/m², patients).
